Test results reported in ChEMBL document CHEMBL1130042, “Structure-activity relationships of N2-aryl-3-(isoxazolylsulfamoyl)-2-thiophenecarboxamides as selective endothelin receptor-A antagonists” (J Med Chem, 1997).

What was measured:
[1] = target: T1, Endothelin-1 receptor (Homo sapiens, UniProt P25101); assay: In vitro inhibition of endothelin binding to human Endothelin A receptor using [125I]-labeled ET-1 competition assay
T1 sequence (P25101 whole entry): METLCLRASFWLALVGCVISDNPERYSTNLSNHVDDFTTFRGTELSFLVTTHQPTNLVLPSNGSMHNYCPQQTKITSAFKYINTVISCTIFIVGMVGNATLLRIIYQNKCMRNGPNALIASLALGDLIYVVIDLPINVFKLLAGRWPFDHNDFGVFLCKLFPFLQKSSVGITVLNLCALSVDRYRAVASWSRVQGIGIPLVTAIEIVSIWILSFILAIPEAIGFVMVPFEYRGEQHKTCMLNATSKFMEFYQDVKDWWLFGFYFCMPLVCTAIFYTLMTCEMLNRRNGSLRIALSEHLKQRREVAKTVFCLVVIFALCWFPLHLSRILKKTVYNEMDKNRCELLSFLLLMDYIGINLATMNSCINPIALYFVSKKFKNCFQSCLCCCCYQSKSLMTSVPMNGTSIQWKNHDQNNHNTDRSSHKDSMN
Outline: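 Membranes from confluent TE 671 cells (endogenous human ETA), DNase-treated, 3 mg/tube. Buffer 30 mM HEPES pH 7.4, 150 mM NaCl, 5 mM MgCl2, 0.05% bacitracin, final 0.25% DMSO. Tracer 4 pM [125I]ET-1, nonspecific binding with 100 nM ET-1. Incubated 16–18 h at 24 °C, centrifuged, bound radioactivity gamma-counted. Run in triplicate.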

[2] = target: T2, Endothelin receptor type B (Homo sapiens, UniProt P24530); assay: In vitro inhibition of endothelin binding to human Endothelin B receptor using [125I]-labeled ET-1 competition assay
T2 sequence (P24530 whole entry): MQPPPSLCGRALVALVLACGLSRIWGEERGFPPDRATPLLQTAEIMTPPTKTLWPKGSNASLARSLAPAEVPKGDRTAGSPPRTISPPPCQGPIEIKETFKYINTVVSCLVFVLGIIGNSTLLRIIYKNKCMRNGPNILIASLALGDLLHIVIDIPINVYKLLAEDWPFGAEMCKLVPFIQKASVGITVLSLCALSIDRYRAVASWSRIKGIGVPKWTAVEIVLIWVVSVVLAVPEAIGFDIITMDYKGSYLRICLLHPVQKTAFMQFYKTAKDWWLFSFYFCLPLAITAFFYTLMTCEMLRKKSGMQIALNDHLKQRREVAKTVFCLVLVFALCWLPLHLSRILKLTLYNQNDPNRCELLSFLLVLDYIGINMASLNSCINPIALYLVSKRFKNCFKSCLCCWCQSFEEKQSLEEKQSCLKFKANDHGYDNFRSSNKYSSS
Outline: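 Membranes (0.75 mg/tube) from COS 7 cells transfected with human ETB. Buffer 30 mM HEPES pH 7.4, 150 mM NaCl, 5 mM MgCl2, 0.05% bacitracin, final 0.25% DMSO. Tracer 4 pM [125I]ET-1, nonspecific binding with 100 nM ET-1. Incubated 16–18 h at 24 °C, bound radioactivity gamma-counted. Run in triplicate.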

[3] = system: Rattus norvegicus; assay: % inhibition of ET-1 induced pressor response in conscious rats 30 min after intravenous administration of 15 mg/kg of the compound; format: functional; settings: 0.5 h
Outline: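 Conscious rats rested 60 min in a restrainer. Autonomic blockade by iv atropine methyl nitrate (3 mg/kg) plus propranolol (2 mg/kg). Vehicle was 1 M Tris base or sodium bicarbonate. Control iv bolus ET-1 challenge ([…]), antagonist iv bolus once MAP returned to baseline, second ET-1 challenge 30 min later. Inhibition = 100 × (control − antagonist max pressor response)/control max pressor response.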

[4] = Compound at dose 60 mg/kg was administered to rats and Serum half life was determined; format: ADME, organism-based; set-up: dose 60 mg/kg; settings: rat
[5] = Compound at dose 60 mg/kg was administered to rats and Serum half life was determined; range = 2.5-3 h; format: ADME, organism-based; set-up: dose 60 mg/kg; settings: rat

SMILES	IC50 [1]	IC50 [2]	half-life [4]	half-life [5]	inhibition in vivo at 15 mg/kg [3]
Cc1noc(NS(=O)(=O)c2ccsc2C(=O)Nc2ccc3c(c2)OCO3)c1Br	0.019 µM	10.1 µM	–	–	–
COc1cccc(NC(=O)c2sccc2S(=O)(=O)Nc2onc(C)c2Br)c1	0.085 µM	63.1 µM	–	–	–
CCC(C)c1ccc(NC(=O)c2sccc2S(=O)(=O)Nc2onc(C)c2Br)cc1 (stereo not drawn)	0.054 µM	5.89 µM	–	–	–
COc1ccc(NC(=O)c2sccc2S(=O)(=O)Nc2onc(C)c2Br)cc1	0.024 µM	30.2 µM	–	–	–
Cc1ccc(NC(=O)c2sccc2S(=O)(=O)Nc2onc(C)c2Br)cc1	0.012 µM	9.12 µM	–	–	–
Cc1nnc(NC(=O)c2sccc2S(=O)(=O)Nc2onc(C)c2Cl)s1	1.29 µM	> 100 µM	–	–	–
Cc1noc(NS(=O)(=O)c2ccsc2C(N)=O)c1Br	–	> 100 µM	–	–	–
COc1cccc(NCc2sccc2S(=O)(=O)Nc2onc(C)c2Br)c1	0.933 µM	7.59 µM	–	–	–
Cc1noc(NS(=O)(=O)c2ccsc2C(=O)NCc2ccccc2)c1Br	0.229 µM	97.7 µM	–	–	–
Cc1noc(NS(=O)(=O)c2ccsc2C(=O)Nc2ccc(C(C)(C)C)cc2)c1Br	0.047 µM	6.92 µM	–	–	–
Cc1noc(NS(=O)(=O)c2ccsc2C(=O)Nc2ccc(-c3ccccc3)cc2)c1Br	0.977 µM	8.71 µM	–	–	–
Cc1noc(NS(=O)(=O)c2ccsc2C(=O)Nc2ccc(O)nn2)c1Br	0.065 µM	–	–	–	–
Cc1noc(NS(=O)(=O)c2ccsc2C(=O)Nc2ccccc2)c1Br	0.166 µM	77.6 µM	–	–	–
Cc1ccc(NC(=O)c2sccc2S(=O)(=O)Nc2onc(C)c2C)cc1	0.032 µM	67.6 µM	–	–	–
CCCCc1ccc(NC(=O)c2sccc2S(=O)(=O)Nc2onc(C)c2Br)cc1	0.2 µM	6.17 µM	–	–	–
Cc1noc(NS(=O)(=O)c2ccsc2C(=O)Nc2cccc(C(=O)O)c2)c1Br	–	117 µM	–	–	–
Cc1noc(NS(=O)(=O)c2ccsc2C(=O)Nc2ccc(C(C)C)cc2)c1Br	0.02 µM	4.37 µM	–	–	–
CCc1ccc(NC(=O)c2sccc2S(=O)(=O)Nc2onc(C)c2Br)cc1	0.017 µM	7.41 µM	–	–	–
Cc1ccccc1NC(=O)c1sccc1S(=O)(=O)Nc1onc(C)c1Br	0.027 µM	> 100 µM	–	–	–
Cc1noc(NS(=O)(=O)c2ccsc2C(=O)N(C)c2ccccc2)c1Br	1.91 µM	> 100 µM	–	–	–
Cc1noc(NS(=O)(=O)c2ccsc2C(=O)Nc2cccc(O)c2)c1Br	0.146 µM	67.5 µM	–	–	–
Cc1cccc(NC(=O)c2sccc2S(=O)(=O)Nc2onc(C)c2Br)c1	0.104 µM	67.4 µM	–	–	–

Continued, in another order:

IC50 [1]	IC50 [2]	half-life [4]	half-life [5]	SMILES	inhibition in vivo at 15 mg/kg [3]
0.0034 µM	40.4 µM	2.5 h	–	Cc1noc(NS(=O)(=O)c2ccsc2C(=O)Nc2cc3c(cc2C#N)OCO3)c1Cl	20%
0.015 µM	–	–	–	Cc1ccc(NC(=O)c2sccc2S(=O)(=O)Nc2onc(C)c2Cl)cc1	–
0.01 µM	32.6 µM	–	3 h	CC(=O)c1cc2c(cc1NC(=O)c1sccc1S(=O)(=O)Nc1onc(C)c1Cl)OCO2	18%
0.132 µM	61.7 µM	–	–	COc1ccccc1NC(=O)c1sccc1S(=O)(=O)Nc1onc(C)c1Br	–
0.031 µM	> 100 µM	–	–	CC(=O)c1cc2c(cc1NC(=O)c1sccc1S(=O)(=O)Nc1onc(C)c1C)OCO2	–
0.549 µM	> 100 µM	–	–	COC(=O)c1cc(OC)c(OC)cc1NC(=O)c1sccc1S(=O)(=O)Nc1onc(C)c1Cl	–
1.43 µM	> 100 µM	–	–	COc1cc(NC(=O)c2sccc2S(=O)(=O)Nc2onc(C)c2Cl)c(C(=O)O)cc1OC	–
0.0061 µM	15.8 µM	–	–	CC(=O)OCCOc1cc2c(cc1NC(=O)c1sccc1S(=O)(=O)Nc1onc(C)c1Cl)OCO2	–
0.0039 µM	12.2 µM	–	–	COc1cc(C#N)c(NC(=O)c2sccc2S(=O)(=O)Nc2onc(C)c2Cl)cc1OC	–
0.0108 µM	61 µM	–	–	COc1cc(NC(=O)c2sccc2S(=O)(=O)Nc2onc(C)c2Cl)c(C(N)=O)cc1OC	–
–	35.5 µM	–	–	Cc1cc2c(cc1NC(=O)c1sccc1S(=O)(=O)Nc1onc(C)c1Cl)OCO2	–
0.0093 µM	–	–	–	Cc1noc(NS(=O)(=O)c2ccsc2C(=O)Nc2cc3c(cc2CC(=O)N(C)C)OCO3)c1Cl	–
0.0038 µM	25.7 µM	–	–	Cc1noc(NS(=O)(=O)c2ccsc2C(=O)Nc2cc3c(cc2CC#N)OCO3)c1Cl	–
0.015 µM	51.9 µM	–	–	COc1ccc(NC(=O)c2sccc2S(=O)(=O)Nc2onc(C)c2Cl)c(OC)c1	–
0.214 µM	19.5 µM	–	–	Cc1noc(NS(=O)(=O)c2ccsc2C(=O)Nc2ccccc2C(=O)O)c1Br	–
0.013 µM	44.7 µM	–	–	Cc1ccc(NC(=O)c2sccc2S(=O)(=O)Nc2onc(C)c2Cl)nc1	–
0.0051 µM	14.4 µM	–	–	Cc1noc(NS(=O)(=O)c2ccsc2C(=O)Nc2cc3c(cc2OCCO)OCO3)c1Cl	–
0.006 µM	9.08 µM	–	–	Cc1noc(NS(=O)(=O)c2ccsc2C(=O)Nc2cc3c(cc2CCCO)OCO3)c1Cl	–
0.0066 µM	8.24 µM	–	–	Cc1ccc(NC(=O)c2sccc2S(=O)(=O)Nc2onc(C)c2Cl)c(O)c1	–
0.057 µM	–	–	–	Cc1cc(NC(=O)c2sccc2S(=O)(=O)Nc2onc(C)c2Cl)no1	–
0.0026 µM	14 µM	–	–	COc1ccc(NC(=O)c2sccc2S(=O)(=O)Nc2onc(C)c2Cl)c(C)c1	–
